How the values were obtained:
HCT-116 [1] = assay: Cell cycle arrest in human HCT116 cells assessed as accumulation at G2/M phase at 2.5 uM after 8 to 12 hrs by propidium iodide staining-based flow cytometric method (reference value: 21.28%); type: functional
How it was run: (§1)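 HCT116 cells were exposed to DMSO or compound at 1.25, 2.5 or 5 μM; exposure is given as 8 h in the text and 12 h in the methods. Cells were harvested, washed twice in PBS and fixed in ice-cold ethanol at -4°C overnight. They were stained with propidium iodide (50 μg/mL) containing 0.1% RNase for 15 min in the dark at room temperature. Phase distribution was read by flow cytometry.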

HCT-116 [2] = assay: Cell cycle arrest in human HCT116 cells assessed as accumulation at G1 phase at 1.25 uM after 8 to 12 hrs by propidium iodide staining-based flow cytometric method (reference value: 40%); type: functional; how it was run: as §1
NCI-H1299 = assay: Antiproliferative activity against human H1299 cells after 48 hrs by MTS assay; type: functional, cell-based; conditions: NCI-H1299, 48 h
How it was run: (§2)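 Cells grown in RPMI 1640 with 9% FBS at 37°C, 5% CO2. 3000-10000 cells/well were left to attach 12 h, then given compound at five concentrations, or DMSO as vehicle control, for 48 h. MTS was added for 3 h at 37°C and absorbance read at 490 nm. IC50 (50% growth inhibition) was taken from triplicate dose-response curves.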

HCT-116 [3] = assay: Antiproliferative activity against human HCT116 cells after 48 hrs by MTS assay; type: functional, cell-based; conditions: HCT-116, 48 h; how it was run: as §2
HCT-116 [4] = assay: Cell cycle arrest in human HCT116 cells assessed as accumulation at G1 phase at 2.5 uM after 8 to 12 hrs by propidium iodide staining-based flow cytometric method (reference value: 40%); type: functional; how it was run: as §1
HCT-116 [5] = assay: Cell cycle arrest in human HCT116 cells assessed as accumulation at G2/M phase at 1.25 uM after 8 to 12 hrs by propidium iodide staining-based flow cytometric method (reference value: 21.28%); type: functional; how it was run: as §1
HCT-116 [6] = assay: Cell cycle arrest in human HCT116 cells assessed as accumulation at S phase at 1.25 uM after 8 to 12 hrs by propidium iodide staining-based flow cytometric method (reference value: 43.38%); type: functional; how it was run: as §1
HeLa = assay: Antiproliferative activity against human HeLa cells after 48 hrs by MTS assay; type: functional, cell-based; how it was run: as §2
HCT-116 [7] = assay: Cell cycle arrest in human HCT116 cells assessed as accumulation at G2/M phase after 8 to 12 hrs by propidium iodide staining-based flow cytometric method; type: functional; how it was run: as §1
[8] = Antiproliferative activity against HELF after 48 hrs by MTS assay; set-up: species or system Homo sapiens; how it was run: as §2
HCT-116 [9] = assay: Cell cycle arrest in human HCT116 cells assessed as accumulation at G1 phase at 5 uM after 8 to 12 hrs by propidium iodide staining-based flow cytometric method (reference value: 40%); type: functional; how it was run: as §1
PC-3 = assay: Antiproliferative activity against human PC3 cells after 48 hrs by MTS assay; type: functional, cell-based; conditions: PC-3, 48 h; how it was run: as §2
HCT-116 [10] = assay: Cell cycle arrest in human HCT116 cells assessed as accumulation at S phase at 5 uM after 8 to 12 hrs by propidium iodide staining-based flow cytometric method (reference value: 43.38%); type: functional; how it was run: as §1
Pyruvate kinase PKM = Pyruvate kinase PKM (Homo sapiens, UniProt P14618); assay: Activation of N-terminal His -tagged human PKM2 expressed in Escherichia coli BL21 using PEP as substrate measured at 30 secs intervals for between 3 and 6 mins by fluorescent pyruvate kinase-lactate dehydrogenase coupled assay
Sequence of Pyruvate kinase PKM (P14618 whole entry): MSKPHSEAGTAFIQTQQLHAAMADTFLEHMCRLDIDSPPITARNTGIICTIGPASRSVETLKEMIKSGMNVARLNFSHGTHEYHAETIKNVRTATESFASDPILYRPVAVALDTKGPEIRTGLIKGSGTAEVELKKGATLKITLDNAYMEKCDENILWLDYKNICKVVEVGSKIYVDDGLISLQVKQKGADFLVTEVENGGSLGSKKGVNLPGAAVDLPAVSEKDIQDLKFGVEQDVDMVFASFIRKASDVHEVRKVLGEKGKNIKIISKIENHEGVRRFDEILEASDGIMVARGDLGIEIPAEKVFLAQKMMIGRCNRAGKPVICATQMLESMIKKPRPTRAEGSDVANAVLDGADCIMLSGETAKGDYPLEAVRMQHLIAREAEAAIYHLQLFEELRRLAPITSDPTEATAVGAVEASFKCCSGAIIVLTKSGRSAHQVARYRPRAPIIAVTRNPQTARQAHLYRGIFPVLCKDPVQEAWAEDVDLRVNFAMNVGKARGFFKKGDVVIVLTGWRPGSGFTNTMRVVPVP

HCT-116 [11] = assay: Cell cycle arrest in human HCT116 cells assessed as accumulation at G2/M phase at 5 uM after 8 to 12 hrs by propidium iodide staining-based flow cytometric method (reference value: 21.28%); type: functional; how it was run: as §1
HCT-116 [12] = assay: Cell cycle arrest in human HCT116 cells assessed as accumulation at S phase at 2.5 uM after 8 to 12 hrs by propidium iodide staining-based flow cytometric method (reference value: 43.38%); type: functional; how it was run: as §1

O=S(=O)(Nc1ccc(C2(O)CSC(=S)N2Cc2cccnc2)cc1)c1ccc2c(c1)OCCO2 (stereo unspecified)
Activity (HCT-116 [1]): 56.76%
Activity (HCT-116 [2]): 20.37%
IC50 (NCI-H1299): 0.69 µM
IC50 (HCT-116 [3]): 0.81 µM
Activity (HCT-116 [4]): 17.35%
Activity (HCT-116 [5]): 48.86%
Activity (HCT-116 [6]): 30.52%
IC50 (HeLa): 0.46 µM
Activity (HCT-116 [7]): Dose-dependent effect
IC50 [8]: 11.8 µM
Activity (HCT-116 [9]): 11.58%
IC50 (PC-3): 0.66 µM
Activity (HCT-116 [10]): 27.65%
AC50 (Pyruvate kinase PKM): 3.14 µM
Activity (HCT-116 [11]): 63.21%
Activity (HCT-116 [12]): 23.99%
